Molecules are shown by their SMILES. Calls of active or inactive are those of the source. The rule behind the calls is not given here.

For orientation: IC50 means the concentration at which inhibition is half-maximal.

For data set [1], the system named is A549. Kind of data set: Antiproliferative activity against human A549 cells after 48 hrs by MTT assay. In kind it is functional, cell-based. As to conditions: A549, 48 h. The method in brief: (§1)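 MTT assay. Cells were seeded at 5.0 × 10⁴ cells/ml in 100 μL per well and grown 24 h. They were then exposed to a range of concentrations for 48 h. MTT (5 mg/ml) was added for 4 h, the supernatant was removed and DMSO was added. OD was read at 570 nm. Assays were run in triplicate and IC50 is reported as mean ± SD, n = 3.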
Background: Formazan colour is commonly taken as a measure of viable cells.

Another data set relates to MCF7. As to the kind of experiment: Antiproliferative activity against human MCF7 cells after 48 hrs by MTT assay. It counts as functional, cell-based. The following applies: MCF7, 48 h. The method in brief:
as §1

Another data set concerns HOS. Kind of data set: Antiproliferative activity against human HOS cells after 48 hrs by MTT assay. It counts as functional, cell-based. The method in brief: as §1
The next data set has as its system HepG2. As to the kind of experiment: Antiproliferative activity against human HepG2 cells after 48 hrs by MTT assay. It counts as functional, cell-based. As to conditions: HepG2, 48 h. An outline of the steps: as §1
Data set [2] in a line: Drug metabolism in human A549 cells assessed as nitric oxide release at 4 uM measured up to 24 hrs. It counts as ADME, cell-based. As to conditions: a549, 24 h. An outline of the steps:
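A549 cells were seeded at 5.0 × 10⁴ cells/ml in 100 μL wells and grown 24 h at 37 °C. Hybrids were added at 4 μM for varying times, with 24 h used for the full set. NO was measured with a Nitrate/Nitrite assay kit against a standard curve, reading OD at 550 nm. Values are the mean of three independent experiments.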

In data set [3] the test system is A549. Kind of data set: Induction of apoptosis in human A549 cells assessed as viable cells at 1.2 uM after 48 hrs by Annexin V-FITC/propidium iodide staining-based flow cytometric analysis (reference value: 98.5%). In kind it is functional. The following applies: A549, 48 h, read-out: Activity.
Data set [4] relates to A549. As to the kind of experiment: Induction of apoptosis in human A549 cells assessed as early apoptotic cells at 1.2 uM after 48 hrs by Annexin V-FITC/propidium iodide staining-based flow cytometric analysis (reference value: 0.5%). It counts as functional. Background: In flow cytometry, cells or beads pass a laser one at a time.
For data set [5], the system named is A549. Kind of data set: Induction of apoptosis in human A549 cells assessed as late apoptotic cells at 1.2 uM after 48 hrs by Annexin V-FITC/propidium iodide staining-based flow cytometric analysis (reference value: 0.4%). It counts as functional.
Data set [6] has as its system A549. Kind of data set: Induction of apoptosis in human A549 cells assessed as necrotic cells at 1.2 uM after 48 hrs by Annexin V-FITC/propidium iodide staining-based flow cytometric analysis (reference value: 0.6%). In kind it is functional.
For data set [7], the target named is Heat shock protein HSP90 (Homo sapiens) (UniProt P07900+P08238). As to the kind of experiment: Inhibition of HSP90 in human A549 cells assessed as decrease in Akt phosphorylation at 2.5 uM after 24 hrs by Western blot analysis. In kind it is cell-based. A general note: In western blotting, separated proteins are transferred to a membrane and probed.

Take `CC1=C(O)C(=O)C=C2C1=CC=C1[C@@]2(C)CC[C@@]2(C)[C@@H]3C[C@](C)(C(=O)OCCCCCCO[N+](=O)[O-])CC[C@]3(C)CC[C@]12C`: the IC50 in the data set on A549 [1] was 3670 nM; in the data set on MCF7 it was 3170 nM; in the data set on HOS it was 3360 nM; with HepG2 it was 4710 nM.

Take `CC1=C(O)C(=O)C=C2C1=CC=C1[C@@]2(C)CC[C@@]2(C)[C@@H]3C[C@](C)(C(=O)OCCCCCO[N+](=O)[O-])CC[C@]3(C)CC[C@]12C`: the IC50 with A549 [1] turned out to be 5320 nM; with MCF7, 3010 nM; in the data set with HOS it was 2900 nM; in the data set on HepG2, 3400 nM.

In the case of `CC1=C(O)C(=O)C=C2C1=CC=C1[C@@]2(C)CC[C@@]2(C)[C@@H]3C[C@](C)(C(=O)OCCOc4no[n+]([O-])c4S(=O)(=O)c4ccccc4)CC[C@]3(C)CC[C@]12C`, the IC50 in the data set with A549 [1] came out at 2280 nM; with MCF7 it was 2760 nM; with HOS, 1690 nM; in the data set on HepG2, 4750 nM. Further, the Drug metabolism result in data set [2] is recorded as “Metabolite_Detected”.

For the molecule `CC1=C(O)C(=O)C=C2C1=CC=C1[C@@]2(C)CC[C@@]2(C)[C@@H]3C[C@](C)(C(=O)OCC(C)COc4no[n+]([O-])c4S(=O)(=O)c4ccccc4)CC[C@]3(C)CC[C@]12C` (stereo not given in full), the IC50 in the data set with A549 [1] is 1110 nM; in the data set on MCF7, 1490 nM; with HOS, 1670 nM; in the data set on HepG2 it was 2390 nM. For the same molecule, the Drug metabolism result in data set [2] is “Metabolite_Detected”.

As to `CC1=C(O)C(=O)C=C2C1=CC=C1[C@@]2(C)CC[C@@]2(C)[C@@H]3C[C@](C)(C(=O)OCCCCOc4no[n+]([O-])c4S(=O)(=O)c4ccccc4)CC[C@]3(C)CC[C@]12C`, the concentration for half-maximal inhibition (IC50) with A549 [1] came to 2460 nM; in the data set on MCF7 it was 3950 nM; in the data set on HOS, 2470 nM; in the data set with HepG2, 3530 nM.

As for `NCCCOc1no[n+]([O-])c1S(=O)(=O)c1ccccc1`, the IC50 with A549 [1] is 25500 nM.

Regarding `CC1=C(O)C(=O)C=C2C1=CC=C1[C@@]2(C)CC[C@@]2(C)[C@@H]3C[C@](C)(C(=O)OCCCOc4no[n+]([O-])c4S(=O)(=O)c4ccccc4)CC[C@]3(C)CC[C@]12C`, the IC50 was 2890 nM in the data set with A549 [1], 2120 nM with MCF7, 1870 nM with HOS and 4530 nM in the data set with HepG2.

Regarding `CC1=C(O)C(=O)C=C2C1=CC=C1[C@@]2(C)CC[C@@]2(C)[C@@H]3C[C@](C)(C(=O)NCCOc4no[n+]([O-])c4S(=O)(=O)c4ccccc4)CC[C@]3(C)CC[C@]12C`, the IC50 was found to be 1080 nM with A549 [1], 1520 nM in the data set on MCF7, 1470 nM with HOS and 3820 nM in the data set on HepG2. The Drug metabolism result in [2] is “Metabolite_Detected”.

Take `CC1=C(O)C(=O)C=C2C1=CC=C1[C@@]2(C)CC[C@@]2(C)[C@@H]3C[C@](C)(C(=O)OCC(C)Oc4no[n+]([O-])c4S(=O)(=O)c4ccccc4)CC[C@]3(C)CC[C@]12C` (stereo not given in full): the IC50 with A549 [1] is 2070 nM; in the data set on MCF7, 2020 nM; in the data set with HOS, 3030 nM; in the data set on HepG2 it was 2390 nM.

`CC1=C(O)C(=O)C=C2C1=CC=C1[C@@]2(C)CC[C@@]2(C)[C@@H]3C[C@](C)(C(=O)OCCCO[N+](=O)[O-])CC[C@]3(C)CC[C@]12C`: the IC50 was determined as 3220 nM with A549 [1], 2540 nM with MCF7, 1370 nM in the data set on HOS and 1850 nM with HepG2. The Drug metabolism result in data set [2] is “Metabolite_Detected”.

Take `CC1=C(O)C(=O)C=C2C1=CC=C1[C@@]2(C)CC[C@@]2(C)[C@@H]3C[C@](C)(C(=O)OCCCCO[N+](=O)[O-])CC[C@]3(C)CC[C@]12C`: the IC50 in the data set on A549 [1] came to 4210 nM; in the data set on MCF7, 3820 nM; in the data set with HOS it was 2430 nM; in the data set with HepG2, 6080 nM. Further, the Drug metabolism entry in [2] is “Metabolite_Detected”.

In the case of `CC1=C(O)C(=O)C=C2C1=CC=C1[C@@]2(C)CC[C@@]2(C)[C@@H]3C[C@](C)(C(=O)O)CC[C@]3(C)CC[C@]12C` [CELASTROL], the IC50 in the data set on A549 [1] is 1430 to 1570 nM; with MCF7 it was 1560 nM; in the data set on HOS, 930 nM; in the data set with HepG2, 1620 nM. The viability at 1.2 µM with A549 [3] came to 75.8%. The Activity is recorded as 7.8% in the data set with A549 [4], 11.2% in the data set on A549 [5] and 5.2% in the data set on A549 [6]. The inhibition result in [7] was “Active”.

Values taken from ChEMBL document CHEMBL4325837, “Discovery of novel NO-releasing celastrol derivatives with Hsp90 inhibition and cytotoxic activities” (Eur J Med Chem, 2018).
